Experimental data of several laboratories.
Each line is one published result; the experiments were not run side by side.

`CCOC(=O)[C@@]12C[C@@H]1[C@@H](n1ccc3c(NC)nc(C#Cc4ccc(Cl)s4)nc31)[C@H](O)[C@@H]2O` gave an MRT of 2.34 h (male Sprague-Dawley rat; plasma; oral; 1 mg/kg).
`C=CC(=O)N(C)CCOc1c(N)ncnc1-c1cc(F)cc(NC(=O)c2ccc(C3CC3)cc2F)c1C` has a Tmax of 0.5 h (human; blood; oral; 30 mg; single dose, healthy volunteers).
`CCc1cc(C(=O)NC)c2nccc(N3CCc4c(cc(Cn5ccnc5)cc4-c4cn(C)nc4C(F)(F)F)C3=O)c2c1` gave an MRT(0-inf) of 0.4 h (male Sprague-Dawley rat; plasma; intravenous; 3 mg/kg).
For `Oc1c(Br)cc(Cl)c2cccnc12`, the MRT was 7.8 h (Sprague-Dawley rat; plasma; subcutaneous; 10 mg/kg).
`CC(C)(O)c1ccccc1-c1ccc2[nH]c(/C=C/c3ccc(C(F)(F)F)cc3)nc2c1` gave a Tmax of 4.44 h (male human; plasma; oral; 1 mg; single dose, fasted).
With `CC(C)n1cc(C#N)c2cc(-n3cc(C(=O)O)cn3)ccc21` the Tmax was 2.5 h (male human; plasma; oral; 600 mg; single dose, fasted, healthy volunteers).
`C[C@@H](Nc1cc(F)cc(F)c1)c1cc(C(=O)N(C)C)cc2c(=O)cc(N3CCOCC3)oc12` has a Tmax of 2 h (human; plasma; oral; 240 mg; patients).
With `O=C(Nc1cc(F)c(F)c(F)c1)c1ccc(F)c(S(=O)(=O)NCc2cccc(B(O)O)c2)c1` the MRT(0-inf) was 0.83 h (male Sprague-Dawley rat; plasma; intravenous; 2 mg/kg).
`Cn1cc(-c2ccc(S(=O)(=O)[C@@H]3C[C@@H](C(=O)NC4(C#N)CC4)N(C(=O)C4(C(F)(F)F)CC4)C3)c(C(F)(F)F)c2)cn1` gave a Tmax of 4.51 h (human; plasma; oral; 30 mg; single dose, fasted, healthy volunteers).
With `Cc1cn2nc(-c3cc(=O)n4cc(N5CCNC6(CC6)C5)ccc4n3)cc(C)c2n1` the fraction unbound was 0.16 (rat; plasma).
